{
  "source": "paper PMC6510378",
  "about": "(Clinical and Translational Science, 2019)",
  "key": {"[1]": {"experiment": "Urine PK, 10-mg, 20-mg and 50-mg cohorts", "format": "in vivo, human", "settings": "parent ASP3662", "procedure,_shortened": "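Urine drug concentration was measured by validated HPLC-MS/MS. Subjects were healthy young Japanese, young non-Japanese and elderly non-Japanese adults given oral doses of 10, 20 or 50 mg: single dose day 1, 4-day washout, then once daily on days 5–18. Dosing was fasted on PK days.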"}, "[2]": {"experiment": "Safety and tolerability, MAD study", "format": "in vivo, human", "settings": "for Any TEAE / Drug-related TEAE / Number of TEAEs / Number of drug-related TEAEs / TEAE: Constipation / TEAE: Gastrointestinal disorders / TEAE: General disorders and administration site conditions / TEAE: Headache / TEAE: Medical device site reaction / TEAE: Nervous system disorders / TEAE: Skin and subcutaneous tissue disorders: MAD study", "procedure,_shortened": "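Safety was assessed from treatment-emergent adverse events: nature, frequency, severity, onset/offset and relatedness to study drug, coded by MedDRA system organ class. Also assessed were haematology, serum chemistry, urinalysis, physical examination with vital signs, and ECGs. CNS scales used were Bond and Lader VAS, ARCI-49 and Profile of Mood States. Data were summarized descriptively.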"}},
  "data": [
    {"smiles": "Cn1c(-c2ccc(C(N)=O)cc2F)nnc1C(C)(C)Oc1c(F)cc(Cl)cc1F", "note": "[ASP3662]", "values": [
      {"measurement": "amount recovered from urine", "setting": "[1]", "result": "< 0.3 % of the administered dose"},
      {"measurement": "subjects with TEAE headache", "setting": "[2]; MAD part 2, 0.2 mg", "result": 2, "unit": "n"},
      {"measurement": "subjects with TEAE headache", "setting": "[2]; MAD part 2, 0.4 mg", "result": 1, "unit": "n"},
      {"measurement": "subjects with TEAE headache", "setting": "[2]; MAD part 2, 0.7 mg", "result": 1, "unit": "n"},
      {"measurement": "subjects with TEAE headache", "setting": "[2]; MAD part 2, 2 mg", "result": 1, "unit": "n"},
      {"measurement": "Any TEAE", "setting": "[2]; 10 mg, n=8", "result": "3 (37.5) n (%)"},
      {"measurement": "Drug-related TEAE", "setting": "[2]; 10 mg, n=8", "result": "2 (25.0) n (%)"},
      {"measurement": "Number of TEAEs", "setting": "[2]; 10 mg, n=8", "result": 3},
      {"measurement": "Number of drug-related TEAEs", "setting": "[2]; 10 mg, n=8", "result": 2},
      {"measurement": "TEAE: Constipation", "setting": "[2]; 10 mg, n=8", "result": "0 n (%)"},
      {"measurement": "TEAE: Gastrointestinal disorders", "setting": "[2]; 10 mg, n=8", "result": "0 n (%)"},
      {"measurement": "TEAE: General disorders and administration site conditions", "setting": "[2]; 10 mg, n=8", "result": "0 n (%)"},
      {"measurement": "TEAE: Headache", "setting": "[2]; 10 mg, n=8", "result": "0 n (%)"},
      {"measurement": "TEAE: Medical device site reaction", "setting": "[2]; 10 mg, n=8", "result": "0 n (%)"},
      {"measurement": "TEAE: Nervous system disorders", "setting": "[2]; 10 mg, n=8", "result": "0 n (%)"},
      {"measurement": "TEAE: Skin and subcutaneous tissue disorders", "setting": "[2]; 10 mg, n=8", "result": "1 (12.5) n (%)"},
      {"measurement": "Any TEAE", "setting": "[2]; 20 mg, n=25", "result": "14 (56.0) n (%)"},
      {"measurement": "Drug-related TEAE", "setting": "[2]; 20 mg, n=25", "result": "9 (36.0) n (%)"},
      {"measurement": "Number of TEAEs", "setting": "[2]; 20 mg, n=25", "result": 21},
      {"measurement": "Number of drug-related TEAEs", "setting": "[2]; 20 mg, n=25", "result": 12},
      {"measurement": "TEAE: Constipation", "setting": "[2]; 20 mg, n=25", "result": "1 (4.0) n (%)"},
      {"measurement": "TEAE: Gastrointestinal disorders", "setting": "[2]; 20 mg, n=25", "result": "1 (4.0) n (%)"},
      {"measurement": "TEAE: General disorders and administration site conditions", "setting": "[2]; 20 mg, n=25", "result": "3 (12.0) n (%)"},
      {"measurement": "TEAE: Headache", "setting": "[2]; 20 mg, n=25", "result": "5 (20.0) n (%)"},
      {"measurement": "TEAE: Medical device site reaction", "setting": "[2]; 20 mg, n=25", "result": "2 (8.0) n (%)"},
      {"measurement": "TEAE: Nervous system disorders", "setting": "[2]; 20 mg, n=25", "result": "9 (36.0) n (%)"},
      {"measurement": "TEAE: Skin and subcutaneous tissue disorders", "setting": "[2]; 20 mg, n=25", "result": "0 n (%)"},
      {"measurement": "Any TEAE", "setting": "[2]; 50 mg, n=16", "result": "6 (37.5) n (%)"},
      {"measurement": "Drug-related TEAE", "setting": "[2]; 50 mg, n=16", "result": "4 (25.0) n (%)"},
      {"measurement": "Number of TEAEs", "setting": "[2]; 50 mg, n=16", "result": 12},
      {"measurement": "Number of drug-related TEAEs", "setting": "[2]; 50 mg, n=16", "result": 6},
      {"measurement": "TEAE: Constipation", "setting": "[2]; 50 mg, n=16", "result": "2 (12.5) n (%)"},
      {"measurement": "TEAE: Gastrointestinal disorders", "setting": "[2]; 50 mg, n=16", "result": "2 (12.5) n (%)"},
      {"measurement": "TEAE: General disorders and administration site conditions", "setting": "[2]; 50 mg, n=16", "result": "1 (6.3) n (%)"},
      {"measurement": "TEAE: Headache", "setting": "[2]; 50 mg, n=16", "result": "3 (18.8) n (%)"},
      {"measurement": "TEAE: Medical device site reaction", "setting": "[2]; 50 mg, n=16", "result": "1 (6.3) n (%)"},
      {"measurement": "TEAE: Nervous system disorders", "setting": "[2]; 50 mg, n=16", "result": "3 (18.8) n (%)"},
      {"measurement": "TEAE: Skin and subcutaneous tissue disorders", "setting": "[2]; 50 mg, n=16", "result": "2 (12.5) n (%)"},
      {"measurement": "Any TEAE", "setting": "[2]; ASP3662 total (10-50 mg), n=49", "result": "23 (46.9) n (%)"},
      {"measurement": "Drug-related TEAE", "setting": "[2]; ASP3662 total (10-50 mg), n=49", "result": "15 (30.6) n (%)"},
      {"measurement": "Number of TEAEs", "setting": "[2]; ASP3662 total (10-50 mg), n=49", "result": 36},
      {"measurement": "Number of drug-related TEAEs", "setting": "[2]; ASP3662 total (10-50 mg), n=49", "result": 20},
      {"measurement": "TEAE: Constipation", "setting": "[2]; ASP3662 total (10-50 mg), n=49", "result": "3 (6.1) n (%)"},
      {"measurement": "TEAE: Gastrointestinal disorders", "setting": "[2]; ASP3662 total (10-50 mg), n=49", "result": "3 (6.1) n (%)"},
      {"measurement": "TEAE: General disorders and administration site conditions", "setting": "[2]; ASP3662 total (10-50 mg), n=49", "result": "4 (8.2) n (%)"},
      {"measurement": "TEAE: Headache", "setting": "[2]; ASP3662 total (10-50 mg), n=49", "result": "8 (16.3) n (%)"},
      {"measurement": "TEAE: Medical device site reaction", "setting": "[2]; ASP3662 total (10-50 mg), n=49", "result": "3 (6.1) n (%)"},
      {"measurement": "TEAE: Nervous system disorders", "setting": "[2]; ASP3662 total (10-50 mg), n=49", "result": "12 (24.5) n (%)"},
      {"measurement": "TEAE: Skin and subcutaneous tissue disorders", "setting": "[2]; ASP3662 total (10-50 mg), n=49", "result": "3 (6.1) n (%)"},
      {"measurement": "deaths, TEAEs leading to discontinuation, serious or drug-related TEAEs", "setting": "[2]; both SAD and MAD studies", "result": "No deaths, TEAEs leading to discontinuation, serious TEAEs"},
      {"measurement": "potentially clinically significant orthostatic pulse rate measurements", "setting": "[2]; elderly subjects who received ASP3662", "result": 44.4, "unit": "%"},
      {"measurement": "overall safety and tolerability", "setting": "[2]; multiple oral doses up to 50 mg for 14 days", "result": "safe and well tolerated"}
    ]}
  ]
}
